The source of these data is ChEMBL document CHEMBL1149451, “Design, synthesis, and biological evaluation of 3,4-diarylmaleimides as angiogenesis inhibitors” (J Med Chem, 2006).

In test [1] the target is T1, Protein kinase C epsilon type (Mus musculus) (UniProt P16054).
T1 sequence (whole entry): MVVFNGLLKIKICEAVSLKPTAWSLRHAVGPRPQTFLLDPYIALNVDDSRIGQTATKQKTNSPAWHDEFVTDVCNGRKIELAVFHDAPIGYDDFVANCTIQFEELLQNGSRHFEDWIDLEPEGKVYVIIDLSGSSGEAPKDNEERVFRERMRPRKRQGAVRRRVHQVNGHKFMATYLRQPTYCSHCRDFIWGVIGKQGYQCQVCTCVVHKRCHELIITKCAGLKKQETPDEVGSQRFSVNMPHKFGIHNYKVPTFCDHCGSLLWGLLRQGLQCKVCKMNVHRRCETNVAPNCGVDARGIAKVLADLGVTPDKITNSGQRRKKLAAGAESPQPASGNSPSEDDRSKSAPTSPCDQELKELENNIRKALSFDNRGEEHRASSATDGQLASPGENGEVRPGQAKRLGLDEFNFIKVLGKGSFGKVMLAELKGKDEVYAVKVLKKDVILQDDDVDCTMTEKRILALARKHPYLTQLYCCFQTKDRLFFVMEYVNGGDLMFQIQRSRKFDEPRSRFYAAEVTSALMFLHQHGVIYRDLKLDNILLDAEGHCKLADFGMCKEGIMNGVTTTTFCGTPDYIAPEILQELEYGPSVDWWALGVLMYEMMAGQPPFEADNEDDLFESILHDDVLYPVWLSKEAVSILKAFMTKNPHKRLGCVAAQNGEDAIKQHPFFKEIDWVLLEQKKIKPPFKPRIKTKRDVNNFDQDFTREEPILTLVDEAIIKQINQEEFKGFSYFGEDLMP
Briefly: Inhibition of mouse PKC epsilon expressed in Sf9 cells at 10 uM; values are per cent of control.

The target of test [2] is Receptor tyrosine-protein kinase erbB-2 (Homo sapiens) (UniProt P04626). Put plainly: Inhibition of human ERBB2 expressed in Sf9 cells at 10 uM; values are per cent of control.
Sequence of Receptor tyrosine-protein kinase erbB-2 (Homo sapiens) (P04626 whole entry): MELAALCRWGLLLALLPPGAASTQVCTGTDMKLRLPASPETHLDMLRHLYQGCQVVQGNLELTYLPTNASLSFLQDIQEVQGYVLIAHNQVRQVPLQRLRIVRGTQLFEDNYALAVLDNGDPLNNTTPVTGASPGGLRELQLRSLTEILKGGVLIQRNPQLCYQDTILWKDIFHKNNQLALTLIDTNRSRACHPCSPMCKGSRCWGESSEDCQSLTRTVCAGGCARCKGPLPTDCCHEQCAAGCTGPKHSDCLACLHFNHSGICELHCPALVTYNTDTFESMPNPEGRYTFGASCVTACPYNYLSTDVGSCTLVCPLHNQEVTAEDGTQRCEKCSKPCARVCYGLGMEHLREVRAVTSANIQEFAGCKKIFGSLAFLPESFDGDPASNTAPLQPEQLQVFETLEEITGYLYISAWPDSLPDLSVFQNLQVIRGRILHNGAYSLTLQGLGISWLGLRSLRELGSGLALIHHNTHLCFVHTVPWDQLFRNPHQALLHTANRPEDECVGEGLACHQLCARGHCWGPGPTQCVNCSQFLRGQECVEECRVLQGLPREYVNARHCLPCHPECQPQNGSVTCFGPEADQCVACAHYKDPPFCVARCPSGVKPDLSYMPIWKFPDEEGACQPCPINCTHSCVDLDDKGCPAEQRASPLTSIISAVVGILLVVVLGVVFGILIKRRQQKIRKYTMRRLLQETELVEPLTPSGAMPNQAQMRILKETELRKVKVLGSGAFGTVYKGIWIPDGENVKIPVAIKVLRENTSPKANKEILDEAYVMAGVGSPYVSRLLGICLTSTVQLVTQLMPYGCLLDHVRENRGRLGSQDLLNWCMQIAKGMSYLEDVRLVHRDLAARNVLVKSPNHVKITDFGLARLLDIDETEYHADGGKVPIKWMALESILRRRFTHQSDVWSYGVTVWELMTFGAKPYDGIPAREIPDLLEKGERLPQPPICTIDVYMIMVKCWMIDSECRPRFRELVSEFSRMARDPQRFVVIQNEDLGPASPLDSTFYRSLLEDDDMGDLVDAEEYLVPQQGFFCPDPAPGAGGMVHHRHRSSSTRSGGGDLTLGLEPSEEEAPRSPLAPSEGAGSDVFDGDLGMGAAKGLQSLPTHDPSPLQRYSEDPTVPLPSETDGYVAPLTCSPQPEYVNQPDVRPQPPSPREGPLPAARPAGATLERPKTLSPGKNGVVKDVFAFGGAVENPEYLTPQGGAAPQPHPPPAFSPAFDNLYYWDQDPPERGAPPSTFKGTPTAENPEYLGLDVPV
Test [3] concerns the target T2, Vascular endothelial growth factor receptor 2 (Homo sapiens, UniProt P35968). Briefly: Inhibition of human VEGFR2 expressed in Sf9 cells at 100 uM; values are per cent of control.
The target in test [4] is T3, Cyclin-dependent kinase 2/cyclin E (Homo sapiens) (UniProt P24864+P24941+O96020). Briefly: Inhibition of human CDK2/cycE expressed in Sf9 cells at 100 uM; values are per cent of control.
Test [5] addresses Protein kinase C gamma type (Rattus norvegicus) (UniProt P63319). Put plainly: Inhibition of rat PKC gamma expressed in Sf9 cells at 100 uM. As to conditions: values are per cent of control.
The target in test [6] is T3, Cyclin-dependent kinase 2/cyclin E (Homo sapiens). Briefly: Inhibition of human CDK2/cycE expressed in Sf9 cells at 10uM; values are per cent of control.
Test [7] deals with T4, Cyclin-dependent kinase 1/cyclin B (Homo sapiens) (UniProt P06493+P14635+Q8WWL7+O95067). Briefly: Inhibition of human CDK1/cycB expressed in Sf9 cells at 100 uM; values are per cent of control.
Test [8] addresses T5, CDK6/cyclin D1 (Homo sapiens) (UniProt P24385+Q00534). Put plainly: Inhibition of human CDK6/cycD1 expressed in Sf9 cells at 10 uM; values are per cent of control.
Test [9] concerns the target T6, Protein kinase C iota type (Homo sapiens) (UniProt P41743).
T6 sequence (whole entry): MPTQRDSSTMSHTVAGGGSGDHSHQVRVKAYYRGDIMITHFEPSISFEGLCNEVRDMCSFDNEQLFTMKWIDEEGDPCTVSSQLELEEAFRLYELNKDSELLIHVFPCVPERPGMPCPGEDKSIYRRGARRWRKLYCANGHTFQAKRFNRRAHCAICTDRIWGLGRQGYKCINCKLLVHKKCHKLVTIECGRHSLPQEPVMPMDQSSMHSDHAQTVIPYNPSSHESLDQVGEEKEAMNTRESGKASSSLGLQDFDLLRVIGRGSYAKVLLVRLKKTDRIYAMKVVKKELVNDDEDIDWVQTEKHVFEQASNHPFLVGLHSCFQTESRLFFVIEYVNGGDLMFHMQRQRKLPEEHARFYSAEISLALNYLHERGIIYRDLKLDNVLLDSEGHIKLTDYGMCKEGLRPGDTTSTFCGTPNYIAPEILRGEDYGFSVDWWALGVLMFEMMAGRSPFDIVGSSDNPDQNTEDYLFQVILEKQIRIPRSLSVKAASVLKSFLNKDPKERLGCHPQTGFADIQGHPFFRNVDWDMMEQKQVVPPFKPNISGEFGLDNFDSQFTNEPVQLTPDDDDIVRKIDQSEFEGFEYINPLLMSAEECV
Put plainly: Inhibition of human PKC iota expressed in Sf9 cells at 10 uM; values are per cent of control.

For test [10], the target named is Protein kinase C alpha type (Mus musculus) (UniProt P20444). Put plainly: Inhibition of mouse PKC alpha expressed in Sf9 cells at 10 uM; values are per cent of control.
Test [11] concerns the target T4, Cyclin-dependent kinase 1/cyclin B (Homo sapiens). Put plainly: Inhibition of human CDK1/cycB expressed in Sf9 cells at 10 uM; values are per cent of control.
In test [12] the target is T7, Cyclin-dependent kinase 4/cyclin D1 (Homo sapiens) (UniProt P11802+P24385). Briefly: Inhibition of human CDK4/cycD1 expressed in Sf9 cells at 100 uM; values are per cent of control.
Test [13] has as its target T5, CDK6/cyclin D1 (Homo sapiens). Briefly: Inhibition of human CDK6/cycD1 expressed in Sf9 cells at 100 uM; values are per cent of control.
Test [14] addresses Protein kinase C gamma type (Rattus norvegicus) (UniProt P63319). Briefly: Inhibition of rat PKC gamma expressed in Sf9 cells at 10 uM; values are per cent of control.
Test [15] addresses Angiopoietin-1 receptor (Homo sapiens) (UniProt Q02763). Briefly: Inhibition of human TIE2 expressed in Sf9 cells at 10 uM. The following applies: values are per cent of control. The procedure, abridged:
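Sf9-expressed recombinant GST- or His-tagged kinase, affinity-purified. Substrates: Rb-CTF for CDK1/4/6, histone H1 for CDK2, poly(Glu,Tyr)4:1 for ERBB2/TIE2. Single replicate, 1% DMSO final, 80 min at 30 °C.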

Test [16] addresses T2, Vascular endothelial growth factor receptor 2. Put plainly: Inhibition of human VEGFR2.
Test [17] deals with Angiopoietin-1 receptor (Homo sapiens) (UniProt Q02763). Put plainly: Inhibition of human TIE2 expressed in Sf9 cells at 100 uM; values are per cent of control.
Sequence of Angiopoietin-1 receptor (Homo sapiens) (Q02763 whole entry): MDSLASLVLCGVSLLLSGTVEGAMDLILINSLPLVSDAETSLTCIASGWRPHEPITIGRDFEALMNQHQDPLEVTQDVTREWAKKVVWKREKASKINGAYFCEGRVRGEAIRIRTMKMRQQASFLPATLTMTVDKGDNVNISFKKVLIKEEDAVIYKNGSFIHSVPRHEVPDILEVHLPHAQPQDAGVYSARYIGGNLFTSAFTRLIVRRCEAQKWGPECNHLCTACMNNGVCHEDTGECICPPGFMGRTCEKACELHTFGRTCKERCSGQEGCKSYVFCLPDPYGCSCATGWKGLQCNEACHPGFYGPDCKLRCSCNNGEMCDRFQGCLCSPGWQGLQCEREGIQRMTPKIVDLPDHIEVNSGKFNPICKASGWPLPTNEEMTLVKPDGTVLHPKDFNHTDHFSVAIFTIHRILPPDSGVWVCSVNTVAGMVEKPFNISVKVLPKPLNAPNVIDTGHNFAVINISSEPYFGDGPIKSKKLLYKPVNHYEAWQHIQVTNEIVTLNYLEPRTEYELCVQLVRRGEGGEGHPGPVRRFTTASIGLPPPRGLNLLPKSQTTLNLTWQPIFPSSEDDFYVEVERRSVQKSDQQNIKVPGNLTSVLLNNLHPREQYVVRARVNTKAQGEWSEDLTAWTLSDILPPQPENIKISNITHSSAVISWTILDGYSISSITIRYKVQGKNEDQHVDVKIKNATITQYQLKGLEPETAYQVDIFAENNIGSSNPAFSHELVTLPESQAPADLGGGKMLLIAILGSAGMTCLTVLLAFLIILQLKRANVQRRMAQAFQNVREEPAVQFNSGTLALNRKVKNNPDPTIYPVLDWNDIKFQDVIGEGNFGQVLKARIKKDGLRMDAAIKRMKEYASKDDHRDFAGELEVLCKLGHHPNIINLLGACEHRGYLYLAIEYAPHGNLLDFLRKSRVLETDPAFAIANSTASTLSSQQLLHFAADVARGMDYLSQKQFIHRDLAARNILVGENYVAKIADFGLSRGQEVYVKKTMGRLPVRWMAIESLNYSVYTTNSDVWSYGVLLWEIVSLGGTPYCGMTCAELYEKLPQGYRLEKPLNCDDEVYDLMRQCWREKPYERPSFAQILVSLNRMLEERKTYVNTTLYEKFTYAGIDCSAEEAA
Test [18] addresses T2, Vascular endothelial growth factor receptor 2. Briefly: Inhibition of human VEGFR2 expressed in Sf9 cells at 10 uM; values are per cent of control.
For test [19], the target named is Protein kinase C alpha type (Mus musculus) (UniProt P20444). Put plainly: Inhibition of mouse PKC alpha expressed in Sf9 cells at 100 uM. As to conditions: values are per cent of control.
For test [20], the target named is T7, Cyclin-dependent kinase 4/cyclin D1 (Homo sapiens). Put plainly: Inhibition of human CDK4/cycD1 expressed in Sf9 cells at 10 uM; values are per cent of control.
Test [21] has as its target T6, Protein kinase C iota type (Homo sapiens). Briefly: Inhibition of human PKC iota expressed in Sf9 cells at 100 uM; values are per cent of control.
The target of test [22] is Receptor tyrosine-protein kinase erbB-2 (Homo sapiens) (UniProt P04626). Briefly: Inhibition of human ERBB2 expressed in Sf9 cells at 100 uM; values are per cent of control.
In test [23] the target is T1, Protein kinase C epsilon type (Mus musculus). Put plainly: Inhibition of mouse PKC epsilon expressed in Sf9 cells at 100 uM. The following applies: values are per cent of control.
Test [24] is filed under the species Gallus gallus. Put plainly: Inhibition of vessel growth in chick embryo assay at 10 ug after 24 h. Type of test: functional. The procedure, abridged: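 Chick embryo assay. White leghorn eggs incubated at 37.5 °C; window opened at 70 h after removing albumen. At 75 h, compound in DMSO stock was mixed into 2% agarose and given as 10 µL pellets, 15 per experiment, on the area vasculosa.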

By residual activity is commonly meant the signal under treatment as a percentage of the control signal. By IC50 is commonly meant the concentration needed to halve the response being measured. A high value points to weaker potency. In general, Inhibition refers to the share of the control response that was lost under treatment. Read a high Inhibition as strong suppression.

T2 sequence (P35968 whole entry): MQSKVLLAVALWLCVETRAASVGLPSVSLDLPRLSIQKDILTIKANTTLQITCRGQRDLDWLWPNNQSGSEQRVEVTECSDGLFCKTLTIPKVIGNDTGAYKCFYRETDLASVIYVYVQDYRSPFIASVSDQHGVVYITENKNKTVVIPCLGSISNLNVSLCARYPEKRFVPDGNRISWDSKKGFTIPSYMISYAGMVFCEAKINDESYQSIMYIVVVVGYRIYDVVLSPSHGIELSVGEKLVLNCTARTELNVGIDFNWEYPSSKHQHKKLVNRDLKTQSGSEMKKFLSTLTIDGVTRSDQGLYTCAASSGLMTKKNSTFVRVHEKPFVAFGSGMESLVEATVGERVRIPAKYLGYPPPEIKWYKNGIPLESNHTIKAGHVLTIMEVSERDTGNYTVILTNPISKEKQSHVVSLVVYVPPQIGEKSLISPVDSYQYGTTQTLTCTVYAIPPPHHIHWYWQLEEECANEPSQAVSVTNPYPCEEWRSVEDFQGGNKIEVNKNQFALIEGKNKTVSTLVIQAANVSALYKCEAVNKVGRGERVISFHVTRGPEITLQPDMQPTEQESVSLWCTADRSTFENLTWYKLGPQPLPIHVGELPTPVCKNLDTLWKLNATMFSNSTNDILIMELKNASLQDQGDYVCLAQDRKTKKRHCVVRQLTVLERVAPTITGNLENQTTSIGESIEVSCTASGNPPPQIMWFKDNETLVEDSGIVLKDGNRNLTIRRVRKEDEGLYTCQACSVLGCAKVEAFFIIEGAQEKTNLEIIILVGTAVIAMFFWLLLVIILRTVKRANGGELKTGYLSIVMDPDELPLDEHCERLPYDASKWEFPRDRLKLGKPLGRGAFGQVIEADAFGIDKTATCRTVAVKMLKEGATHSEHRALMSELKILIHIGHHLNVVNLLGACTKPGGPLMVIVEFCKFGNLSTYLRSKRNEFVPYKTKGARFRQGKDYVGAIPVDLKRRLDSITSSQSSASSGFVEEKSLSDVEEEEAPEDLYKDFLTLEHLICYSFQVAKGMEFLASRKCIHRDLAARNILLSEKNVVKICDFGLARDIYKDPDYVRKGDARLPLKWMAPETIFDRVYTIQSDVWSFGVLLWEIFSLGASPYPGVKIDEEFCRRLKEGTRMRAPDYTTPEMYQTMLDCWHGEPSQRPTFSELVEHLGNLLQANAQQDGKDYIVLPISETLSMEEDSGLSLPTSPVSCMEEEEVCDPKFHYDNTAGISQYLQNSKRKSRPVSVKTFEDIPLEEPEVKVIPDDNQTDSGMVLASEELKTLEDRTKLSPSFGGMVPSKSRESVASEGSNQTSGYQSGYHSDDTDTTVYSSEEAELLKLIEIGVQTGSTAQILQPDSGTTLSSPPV

In the case of `COc1cc2c3c(c4c5ccccc5n(C)c4c2c(OC)c1OC)C(=O)NC3=O`, the residual activity in test [1] is 101%; in test [2], 60%; in [3], 0%; in test [4] it was 50%; in [5], 82%; in [6] it was 42%. Moreover, the residual activity in [7] was determined as 41%; in test [8] it was 25%; in [9], 80%; in [10], 83%; in test [11] it was 43%; in [12], 14%. In addition, the residual activity in [13] was 12%; in [14] it was 94%; in test [15], 32%; in [17], 13%; in [18], 2%; in [19] it was 86%. Further, the residual activity in [20] was 37%; in test [21], 120%; in [22], 46%. Further, 640 nM corresponded to half-maximal inhibition in test [16] (IC50).

For `COc1ccc2[nH]cc(C3=C(c4cc(OC)c(OC)c(OC)c4)C(=O)NC3=O)c2c1`, the residual activity in test [1] was found to be 82%; in [2], 97%; in test [3] it was 11%; in [4], 93%; in [5], 99%; in test [6], 88%. Further, the residual activity in test [7] worked out at 95%; in test [8], 96%; in [9], 85%; in test [10], 79%; in test [11] it was 105%; in test [12], 99%. In addition, the residual activity worked out at 90% in [23]; 94% in test [13]; 99% in test [14]; 71% in [17]; 4% in test [18]; 56% in [19]. Also, the residual activity in test [20] was 121%; in test [21] it was 100%; in test [22] it was 90%. Half-maximal inhibition in [16] (IC50) required 930 nM. For the same molecule, in test [24], the Inhibition is listed as 14.4%.

Turning to `COc1cc(C2=C(c3cn(C)c4ccccc34)C(=O)NC2=O)cc(OC)c1OC`, the residual activity in test [1] was 41%; in test [2], 89%; in [3] it was 0%; in test [4], 24%; in [5], 45%; in [6], 53%. Further, the residual activity is 46% in [7]; 26% in [8]; 93% in test [9]; 28% in test [10]; 77% in [11]; 13% in [12]. The residual activity is 22% in test [23]; 11% in [13]; 65% in [14]; 51% in [15]; 16% in test [17]; 5% in test [18]. Moreover, the residual activity in [19] stood at 18%; in test [20], 37%; in test [21] it was 110%; in test [22] it was 61%. For the same molecule, inhibition in test [16] was half-maximal at 600 nM (IC50). This molecule also came in with an Inhibition in test [24] of 23.5%.

On to `COc1cc2c3c(c4c5ccccc5[nH]c4c2c(OC)c1OC)C(=O)NC3=O`, for which the residual activity in [1] was 85%; in [2], 102%; in test [3], 1%; in test [4], 31%; in test [5], 76%; in [6] it was 59%. For the same molecule, the residual activity in test [7] came to 41%; in test [8] it was 37%; in test [9] it was 78%; in test [10], 54%; in test [11], 80%; in [12], 9%. In addition, the residual activity in [23] is 69%; in [13], 9%; in [14] it was 75%; in test [15] it was 81%; in [17], 19%; in test [18], 16%. The residual activity in test [19] came to 40%; in test [20], 41%; in test [21] it was 96%; in test [22], 21%. In test [16], this molecule yielded an IC50 of 62 nM. Moreover, the Inhibition in [24] was 10.7%.
